Screens: PubChem, several laboratories
A selection: hits, their analogues and other compounds. The true share with any hit is near 1.6%.
Diaph inh CS: diaphorase inhibition or chemical oxidation counter-screen | actives 0.69% (n = 190,000) | diaphorase resazurin-to-resorufin fluorescence, NADH, 16 min; bacterial (C. kluyveri) enzyme, not human | inhibition, % at 20 µM;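 active = primary screen inhibition at 20 µM above a set limit, cut at about 50% in these data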
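Benchmarks: positive control wells lacking NADH, neutral wells with DMSO only. System: bacterial diaphorase enzyme (C. kluyveri). Input: 0.14 U/mL diaphorase, enzyme working solution. Detection: resorufin fluorescence, excitation 544 nm, emission 590 nm. Times: 16-min room-temperature incubation before reading.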
ABCG2 block: blocks JC-1 efflux by human ABCG2 transporter. inhibition, % at 6.6 µM. actives 0.1% (n = 190,000). Q9UNQ0. IgMXP3 cells, flow cytometry;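 active = inhibition above 80%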
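Test system: IgMXP3 cells (ABCG2) mixed with DDAO far-red-labelled CCRF-Adr cells (ABCB1). Reagent: JC-1 transporter substrate. Compound dosing: single test compound dose, 6.6 µM final. Times: 10 min compound exposure, 25 °C. Detection: flow cytometry of retained JC-1 fluorescence. Read-out basis: efflux inhibition in percent versus controls. Controls: nicardipine and DMSO wells.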
Diaph act CS: diaphorase activation or chemical reduction counter-screen | activation factor at 20 µM | Diaphorase/resazurin coupled assay, resorufin fluorescence, 16 min; stronger effect = higher value; 1 = vehicle wells, 0 = NADH-free wells | actives 0.005% (n = 190,000) | AID 1229;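 active = diaphorase activity raised at least twofold by the compound at 20 µM; inactive = activation factor below 2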
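Material: Purified diaphorase enzyme from Clostridium kluyveri | Buffer or medium: 50 mM HEPES pH 7.4 with 4.542 mM MgCl2, 0.005% Tween 20 | Times: 16 min enzyme reaction, ambient temperature | Signal: Red resorufin fluorescence at 544/590 nm excitation/emission | Measure: Increased resorufin signal from activators or reducing compounds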
ABCB1 block: blocks JC-1 efflux by human ABCB1 transporter; actives 0.067% (n = 190,000); inhibition, % at 6.6 µM; CCRF-Adr cells, flow cytometry; in the data active = inhibition above about 40%;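 also: higher value means more JC-1 retained so stronger ABCB1 efflux block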
Target sequence (P08183 whole entry, looked up): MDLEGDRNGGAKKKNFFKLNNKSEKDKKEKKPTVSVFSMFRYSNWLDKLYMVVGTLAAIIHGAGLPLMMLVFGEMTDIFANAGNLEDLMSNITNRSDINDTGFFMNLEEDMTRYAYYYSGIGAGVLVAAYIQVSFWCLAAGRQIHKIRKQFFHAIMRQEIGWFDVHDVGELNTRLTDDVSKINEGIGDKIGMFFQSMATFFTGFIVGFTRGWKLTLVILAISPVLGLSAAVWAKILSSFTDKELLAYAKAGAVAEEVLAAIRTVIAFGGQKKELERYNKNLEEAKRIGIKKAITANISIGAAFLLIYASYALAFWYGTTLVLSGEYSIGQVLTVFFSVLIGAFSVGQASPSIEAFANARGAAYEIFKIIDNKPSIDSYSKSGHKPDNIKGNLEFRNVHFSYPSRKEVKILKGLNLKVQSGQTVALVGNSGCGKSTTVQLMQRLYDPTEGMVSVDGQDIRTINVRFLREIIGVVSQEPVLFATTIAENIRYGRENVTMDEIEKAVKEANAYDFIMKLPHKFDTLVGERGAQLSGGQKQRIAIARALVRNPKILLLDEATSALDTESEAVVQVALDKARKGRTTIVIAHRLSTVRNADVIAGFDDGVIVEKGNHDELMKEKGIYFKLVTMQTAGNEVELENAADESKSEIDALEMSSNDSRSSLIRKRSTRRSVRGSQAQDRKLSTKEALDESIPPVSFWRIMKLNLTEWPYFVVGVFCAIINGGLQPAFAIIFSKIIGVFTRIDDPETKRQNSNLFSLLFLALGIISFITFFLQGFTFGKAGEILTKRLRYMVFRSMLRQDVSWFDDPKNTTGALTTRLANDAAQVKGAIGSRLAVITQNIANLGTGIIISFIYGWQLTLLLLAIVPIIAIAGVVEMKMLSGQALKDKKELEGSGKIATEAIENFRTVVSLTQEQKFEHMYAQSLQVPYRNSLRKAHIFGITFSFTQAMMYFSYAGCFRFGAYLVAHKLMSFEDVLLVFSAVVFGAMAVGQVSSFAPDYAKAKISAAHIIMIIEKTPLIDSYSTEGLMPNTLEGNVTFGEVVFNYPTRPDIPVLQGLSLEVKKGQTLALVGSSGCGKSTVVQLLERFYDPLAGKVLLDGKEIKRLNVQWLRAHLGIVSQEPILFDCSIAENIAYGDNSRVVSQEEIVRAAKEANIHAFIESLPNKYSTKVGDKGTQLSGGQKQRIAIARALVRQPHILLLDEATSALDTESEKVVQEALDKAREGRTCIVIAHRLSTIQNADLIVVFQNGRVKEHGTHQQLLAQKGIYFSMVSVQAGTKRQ
NCF1 inh: blocks human p47phox regulatory protein of NADPH oxidases; P14598; p47phox/p22phox peptide binding, fluorescence polarization, 2 h; inhibition, % at 24.7 µM; actives 0.53% (n = 220,000); AID 1274;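 active = inhibition above about 30%, limit read from the data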
Efa HMGR inh: blocks class II HMG-CoA reductase of Enterococcus faecalis; actives 0.41% (n = 190,000); inhibition, % at 10 µM; purified E. faecalis HMGR, NADPH absorbance 340 nm kinetic; AID 1066;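 active = inhibition above a set limit, the median over all tested compounds plus 3 SD, cut at about 9.5% in these data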;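 also: enzyme runs in reverse so mevalonate oxidation gives rising NADPH absorbance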
Large screens that a line does not name were inactive.

CN(C)/C=C1/Sc2ccccc2C1=O	none
CCc1ccc(NC(=O)CSCc2ccc(C(=O)O)cc2)cc1	Efa HMGR inh 21
CCOC(=O)c1ccc2[nH]c3c(c2c1)CCCC3O (stereo unspecified)	NCF1 inh 48.4
CCCCn1c(NC(=O)c2ccco2)c(S(=O)(=O)c2ccc(C)cc2)c2nc3ccccc3nc21	Diaph inh CS 69
O=C(CC(=O)N/N=C/c1cccs1)NCc1ccccc1	none
CCOc1cc2[nH]c(=S)n(CCCCC(=O)NCc3ccco3)c(=O)c2cc1OCC	none
COc1ccc(-c2cc3nc(-c4ccccc4)cc(N4CCC(O)CC4)n3n2)cc1	Diaph inh CS 50.0
O=C(CN1CCOCC1)N/N=C/C=C/c1ccccc1	none
Cc1ccc(-c2csc(NC(=O)CSc3nc4ccccc4c(=O)n3CCCN(C)C)n2)cc1	NCF1 inh 37
O=C(CSc1nc(-c2ccc(F)cc2)nc2c1Cc1ccccc1O2)Nc1ccc(C(=O)O)cc1	Diaph inh CS 60.2
CCOc1ccc(C=Nc2cccc3ncccc23)cc1	Diaph inh CS 51
CSc1ccc(C2CC(=O)Nc3c2c(=O)n(C)c(=O)n3C)cc1 (stereo unspecified)	none (no result: Diaph inh CS, ABCG2 block, Diaph act CS, ABCB1 block, Efa HMGR inh)
COC(=O)C(N)Cc1ccc(O)c(O)c1 (stereo unspecified)	none
CN=c1scc(-c2cccs2)n1/N=C/c1ccc(O)c(O)c1O	Diaph inh CS 68
O=C(NCCCO)Nc1ccc2nc(-c3ccco3)c(-c3ccco3)nc2c1	Diaph inh CS 60
Cc1ccc(C(=O)ONc2ccc(N=O)cc2)cc1	none
CCOC(=O)c1oc2cccc(O)c2c1CN(Cc1ccccc1)C(C)=O	NCF1 inh 32.8
COC(=O)COc1ccc(S(=O)(=O)NCc2cccnc2)cc1	none
Cc1cccc(NC(=O)CSc2ccc(-c3ccc4c(c3)OCO4)nn2)c1C	Efa HMGR inh 16.6
CN1CCN(c2nc3ccccc3nc2C(C#N)S(=O)(=O)c2ccccc2)CC1 (stereo unspecified)	none (no result: Diaph inh CS, ABCG2 block, Diaph act CS, ABCB1 block, Efa HMGR inh)
Cc1ccc(-c2nnc(Oc3ccc(NC(=O)c4ccccc4)cc3)c3ccccc23)cc1	NCF1 inh 42.5
CCOc1ccc(C2N(c3cc(Cl)ccc3OC)C(=O)C3CCCN32)cc1OC (stereo unspecified)	none
O=C(Nc1cccnc1)c1cccc(S(=O)(=O)N2CCCCC2)c1	Efa HMGR inh 12
CCn1nc(C(=O)Nc2ccc3nc(C)sc3c2)c2ccccc2c1=O	none
O=C(CNC(=O)c1ccc(S(=O)(=O)N2CCCC2)cc1)N/N=C/c1ccc(Cl)cc1	Efa HMGR inh 16
N#Cc1cc(-c2ccccc2)oc1NC(=O)c1ccccc1	none
OCCCCNc1cccc2ccccc12	NCF1 inh 42
COc1cc(NC(=O)c2cc3nc(-c4ccccc4)cc(-c4ccccc4)n3n2)cc(OC)c1OC	Efa HMGR inh 17.3
CCC(OC(=O)C1=Cc2ccccc2OC1)C(=O)NCc1ccco1 (stereo unspecified)	Efa HMGR inh 12
CCOc1ccc(-c2cc(CCCC(=O)NCc3ccco3)no2)cc1	NCF1 inh 33
Cc1c(NC(=O)c2cc(C3CC3)on2)c(=O)n(-c2ccccc2)n1C	none
COc1ccccc1NC(=S)NCc1cccnc1	none
O=C(c1ccco1)N1CCN(C(=O)c2ccc(COc3ccc4c(c3)CCC4)o2)CC1	none
C=CCNC(=O)c1onc(CSc2cccc(OC)c2)c1C(=O)O	NCF1 inh 31.9
O=C(Nc1ccon1)c1ccc(OC2CCCC2)cc1	none
CC(C)NC(=O)CC(=O)N/N=C\c1ccccc1C(=O)O	none (no result: Diaph inh CS, Diaph act CS)
COc1ccc(-c2c(N)n[nH]c2C)cc1OC	Efa HMGR inh 15
Cc1nc2ccccc2nc1OCc1ccccc1	none
CCCCC(=O)NNC(=S)NC(=O)c1ccc(C)cc1	none
O=[N+]([O-])c1ccc(Cl)c(C2Nc3cccc4cccc(c34)N2)c1	Diaph inh CS 57.4
ClC(/C=N/n1cnnc1)=C/c1ccccc1	none (no result: Diaph inh CS, ABCG2 block, Diaph act CS, ABCB1 block, Efa HMGR inh)
Cc1c(CN2CCc3c([nH]c4ccccc34)C2C2CCCCC2)cnn1C (stereo unspecified)	Efa HMGR inh 19
Nc1nc2n(n1)C(=O)CC(c1ccccc1[N+](=O)[O-])N2 (stereo unspecified)	none
CCC(C(=O)OC)n1cnc2c(nnn2-c2ccc(OC)cc2)c1=O (stereo unspecified)	none
Cc1cc(C)c2sc(N(CCN(C)C)C(=O)c3c(F)cccc3F)nc2c1	none
CC[n+]1c(C)cc2c(sc3ccccc32)c1C	NCF1 inh 33
Cc1ccccc1Nc1nc(N)nc(CN2CCN(Cc3ccc4c(c3)OCO4)CC2)n1	Efa HMGR inh 17
COC(=O)c1ccccc1NC(=O)C1CCN(C(=O)c2cc(OC)c(OC)c(OC)c2)CC1	none
COc1ccc(C2NCCc3c2[nH]c2ccccc32)cc1CSc1nc2ccccc2s1 (stereo unspecified)	NCF1 inh 58
CCOc1ccc(NC(=O)Cn2nnc(-c3ccccc3F)n2)cc1	none
O=C(NCCOc1ccccc1Cl)C(=O)c1c[nH]c2ccccc12	Efa HMGR inh 16.7
Cc1ccc(S(=O)(=O)N(Cc2n[nH]c(=S)n2-c2ccccc2)c2cccc(Cl)c2)cc1	none
COc1ccc(C2Nc3cccc4cccc(c34)N2)cc1	Diaph inh CS 52
CC1CCN(c2cc(C#N)c(C#N)cc2[N+](=O)[O-])CC1	none
Fc1cccc(NC(=S)NCCN2CCOCC2)c1	none
COc1ccc(N(CC(=O)NCCSCc2c(F)cccc2Cl)S(C)(=O)=O)cc1OC	none
Cc1oc(-c2ccc(Cl)cc2)nc1CN1CCC(C(=O)N2CCc3ccccc3C2)CC1	NCF1 inh 45
O=C1CCCC2=C1C(c1ccc(Cl)cc1)N1C(=O)CCSC1=N2 (stereo unspecified)	none
CCC(=O)NC(c1ccc(C)cc1)c1cc([N+](=O)[O-])c2cccnc2c1O (stereo unspecified)	none
CC1CC(=O)c2c(cc3c(-c4c(O)cc(O)c5c(O)c6c(cc45)OC(C)CC6=O)c(O)cc(O)c3c2O)O1 (stereo unspecified)	Diaph inh CS 64
CCc1nc(C)cc2c1sc1ccccc12	none (no result: Diaph inh CS, ABCG2 block, Diaph act CS, ABCB1 block, Efa HMGR inh)
CCCc1cc(=O)n2c([nH]c3ccccc32)c1C#N	NCF1 inh 48.0
CCSc1nc(-c2ccc(OC)cc2)ccc1C#N	none
O=C(N/N=C/c1ccc(N2CCCCC2)o1)c1ccccc1	none
Cc1ccc(OCCn2cc(C(=S)N3CCCC3)c3ccccc32)cc1C	none
O=C1/C(=C\c2ccc(O)c(O)c2)C(c2ccccc2)=NN1c1ccccc1	Diaph inh CS 65
CCOc1cc(/C=C2\C(=O)NN(c3ccccc3)C2=O)cc([N+](=O)[O-])c1O	Diaph inh CS 53.3
Cc1ccc(CNC(=O)CCc2nc(-c3cccs3)no2)cc1	NCF1 inh 199.6
Brc1ccc(C2Nc3cccc4cccc(c34)N2)o1	Diaph inh CS 85
NC(CO)C(=O)NNCc1ccc(O)c(O)c1O (stereo unspecified)	Diaph inh CS 74
